The source made the active and inactive calls. No cut-off for these calls is given here.
Key:
[1] = molecular target: Programmed cell death 1 ligand 1 (Homo sapiens) (UniProt Q9NZQ7); experiment: Induction of hydrophobic tag tethering degradation of PD-L1 in human NCI-H460 cells at 10 uM incubated for 24 hrs by Western blot analysis; assay type: cell-based
Outline: (§1)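 Cells seeded at 1×10^6 per well, incubated overnight, then exposed to DMSO or compound for 24 h. RIPA lysates were denatured at 100 °C for 15 min in SDS-PAGE loading buffer and run on 10% SDS-PAGE. Blots were probed overnight at 4 °C with anti-PD-L1 (1:1000), then a secondary (1:5000), with ECL detection. Bands were semi-quantified by densitometry.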

[2] = molecular target: Programmed cell death 1 ligand 1 (Homo sapiens) (UniProt Q9NZQ7); experiment: Induction of hydrophobic tag tethering degradation of PD-L1 in human NCI-H460 cells at 1 to 10 uM incubated for 24 hrs by Western blot analysis; assay type: cell-based; details: dose 1-10 µM; outline: as §1
[3] = molecular target: Programmed cell death 1 ligand 1 (Homo sapiens) (UniProt Q9NZQ7); experiment: Induction of hydrophobic tag tethering degradation of PD-L1 in human NCI-H460 cells incubated for 24 hrs by Western blot analysis; assay type: cell-based; details: dose 1-10 µM; outline: as §1
[4] = tested on: NCI-H460; experiment: Cytotoxicity against human NCI-H460 cells at 10 uM incubated for 24 to 72 hrs by MTT assay; assay type: functional, cell-based; details: time 24-72 hrs
Outline: (§2)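 NCI-H460 cells seeded at 4×10^3 per well in complete RPMI-1640 (10% FBS, 37 °C, 5% CO2), left 24 h, then given DMSO or compound in DMSO. MTT (5 mg mL⁻¹ in PBS) added after 24, 48 and 72 h exposure, 4 h further; formazan dissolved in isopropanol, absorbance at 570 nm. Triplicate; viability relative to DMSO group (100%).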

[5] = tested on: NCI-H460; experiment: Cytotoxicity against human NCI-H460 cells at 0.5 to 10 uM incubated for 24 to 72 hrs by MTT assay; assay type: functional, cell-based; details: dose 0.5-10 µM, time 24-72 hrs; outline: as §2
[6] = molecular target: Programmed cell death 1 ligand 1 (Homo sapiens) (UniProt Q9NZQ7); experiment: Induction of hydrophobic tag tethering degradation of PD-L1 in human HT-1080 cells incubated for 24 hrs by Western blot analysis; assay type: cell-based; details: dose 1-10 µM; outline: as §1
[7] = molecular target: Programmed cell death 1 ligand 1 (Homo sapiens) (UniProt Q9NZQ7); experiment: Induction of hydrophobic tag tethering degradation of PD-L1 in human NCI-H460 cells by immunofluorescence analysis; assay type: cell-based
Outline: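 NCI-H460 cells exposed to compound at various concentrations were fixed in 4% paraformaldehyde for 15 min at room temperature and blocked with 0.5% BSA for 1 h. Anti-PD-L1 (1:200) was applied overnight at 4 °C, then Alexa Fluor 555 donkey anti-rabbit (1:1000) for 30 min in the dark. Nuclei were stained with DAPI and cells imaged by confocal microscopy.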

[8] = molecular target: Programmed cell death 1 ligand 1 (Homo sapiens) (UniProt Q9NZQ7); experiment: Induction of hydrophobic tag tethering degradation of PD-L1 in human NCI-H460 cells at 10 uM incubated for 24 hrs in presence of MG132 by Western blot analysis; assay type: cell-based
[9] = molecular target: Programmed cell death 1 ligand 1 (Homo sapiens) (UniProt Q9NZQ7); experiment: Induction of hydrophobic tag tethering degradation of PD-L1 in human NCI-H460 cells at 10 uM by Western blot analysis; assay type: cell-based; outline: as §1

Chain of Programmed cell death 1 ligand 1 (Homo sapiens) (Q9NZQ7 whole entry): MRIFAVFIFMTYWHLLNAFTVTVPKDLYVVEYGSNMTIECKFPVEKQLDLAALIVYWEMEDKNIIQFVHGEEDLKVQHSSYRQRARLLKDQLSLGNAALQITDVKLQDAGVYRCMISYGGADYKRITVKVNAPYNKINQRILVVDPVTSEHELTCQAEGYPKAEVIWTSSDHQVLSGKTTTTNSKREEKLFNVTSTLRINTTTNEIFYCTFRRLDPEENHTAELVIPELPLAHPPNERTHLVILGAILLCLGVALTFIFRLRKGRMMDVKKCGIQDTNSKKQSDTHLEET

| Structure (SMILES) | Activity [1] | other results |
| --- | --- | --- |
| Cc1c(COc2ccc(CNCCOCCOCCOCCC(=O)NC(c3ccccc3)c3ccccc3)cn2)cccc1-c1ccccc1 | Active | Activity [2]: Active; Exhibited Mild Degradation Potency |
| Cc1c(-c2ccccc2)cccc1-c1ccc(CNCCOCCOCCOCCC(=O)NC(c2ccccc2)c2ccccc2)cn1 | Active |  |
| Cc1c(COc2ccc(CNCCOCCOCCOCCC(=O)NN3CCN(C(c4ccc(F)cc4)c4ccc(F)cc4)CC3)cn2)cccc1-c1ccccc1 | inactive |  |
| Cc1c(COc2ccc(CNCCOCCOCCOCCOCCC(=O)NC(C3CCCCC3)C3CCCCC3)cn2)cccc1-c1ccccc1 | inactive |  |
| Cc1c(-c2ccccc2)cccc1-c1ccc(CNCCOCCOCCOCCOCCC(=O)NC(c2ccccc2)c2ccccc2)cn1 | Active |  |
| Cc1c(-c2ccccc2)cccc1-c1ccc(CNCCOCCOCCC(=O)NC(c2ccccc2)c2ccccc2)cn1 | inactive |  |
| Cc1c(COc2ccc(CNCCOCCOCCOCCC(=O)NC34CC5CC(CC(C5)C3)C4)cn2)cccc1-c1ccccc1 | inactive |  |
| Cc1c(COc2ccc(CNCCOCCOCCOCCOCCC(=O)NC(c3ccccc3)c3ccccc3)cn2)cccc1-c1ccccc1 | Active |  |
| Cc1c(-c2ccccc2)cccc1-c1ccc(CNCCOCCOCCOCCOCCC(=O)NC(c2ccc(F)cc2)c2ccc(F)cc2)cn1 | inactive |  |
| Cc1c(COc2ccc(CNCCOCCOCCC(=O)NN3CCN(C(c4ccc(F)cc4)c4ccc(F)cc4)CC3)cn2)cccc1-c1ccccc1 | Active | Activity [3]: Dose-dependent-effect; Activity [4]: Active; Exhibited Mild Cytotoxicity |
| Cc1c(COc2ccc(CNCCOCCOCCOCCOCCOCCC(=O)NCCNC(=O)C(C)c3ccc(CC(C)C)cc3)cn2)cccc1-c1ccccc1 (centres undefined) | inactive |  |
| Cc1c(COc2ccc(CNCCOCCOCCOCCOCCOCCC(=O)NC(C3CCCCC3)C3CCCCC3)cn2)cccc1-c1ccccc1 | inactive |  |
| Cc1c(COc2ccc(CNCCOCCOCCOCCOCCC(=O)NC34CC5CC(CC(C5)C3)C4)cn2)cccc1-c1ccccc1 | inactive |  |
| Cc1c(COc2ccc(CNCCOCCOCCOCCOCCC(=O)NC(c3ccccc3)c3ccc(C(F)(F)F)cc3)cn2)cccc1-c1ccccc1 (centres undefined) | inactive |  |
| Cc1c(COc2ccc(CNCCOCCOCCOCCOCCOCCC(=O)NC(c3ccccc3)c3ccccc3)cn2)cccc1-c1ccccc1 | inactive |  |
| Cc1c(COc2ccc(CNCCOCCOCCOCCOCCC(=O)NN3CCN(C(c4ccc(F)cc4)c4ccc(F)cc4)CC3)cn2)cccc1-c1ccccc1 | inactive |  |
| Cc1c(COc2ccc(CNCCOCCOCCOCCC(=O)NCCNC(=O)C(C)c3ccc(CC(C)C)cc3)cn2)cccc1-c1ccccc1 (centres undefined) | inactive |  |

| Structure (SMILES) | Activity [1] | other results |
| --- | --- | --- |
| Cc1c(COc2ccc(CNCCOCCOCCOCCOCCOCCC(=O)NC34CC5CC(CC(C5)C3)C4)cn2)cccc1-c1ccccc1 | Active |  |
| Cc1c(-c2ccccc2)cccc1-c1ccc(CNCCOCCOCCOCCC(=O)NC(c2ccc(F)cc2)c2ccc(F)cc2)cn1 | inactive |  |
| Cc1c(-c2ccccc2)cccc1-c1ccc(CNCCOCCOCCC(=O)NC(c2ccc(F)cc2)c2ccc(F)cc2)cn1 | inactive |  |
| Cc1c(COc2ccc(CNCCOCCOCCC(=O)NC(c3ccccc3)c3ccc(C(F)(F)F)cc3)cn2)cccc1-c1ccccc1 (centres undefined) | inactive |  |
| Cc1c(-c2ccccc2)cccc1-c1ccc(CNCCOCCOCCOCCOCCC(=O)NN2CCN(C(c3ccc(F)cc3)c3ccc(F)cc3)CC2)cn1 | inactive |  |
| Cc1c(-c2ccccc2)cccc1-c1ccc(CNCCOCCOCCOCCC(=O)NC(c2ccccc2)c2ccc(C(F)(F)F)cc2)cn1 (centres undefined) | inactive |  |
| Cc1c(-c2ccccc2)cccc1-c1ccc(CNCCOCCOCCOCCOCCC(=O)NC(c2ccccc2)c2ccc(C(F)(F)F)cc2)cn1 (centres undefined) | inactive |  |
| Cc1c(COc2ccc(CNCCOCCOCCC(=O)NC34CC5CC(CC(C5)C3)C4)cn2)cccc1-c1ccccc1 | inactive |  |
| Cc1c(COc2ccc(CNCCOCCOCCOCCC(=O)NC(C3CCCCC3)C3CCCCC3)cn2)cccc1-c1ccccc1 | inactive |  |
| Cc1c(COc2ccc(CNCCOCCOCCC(=O)NC(c3ccccc3)c3ccccc3)cn2)cccc1-c1ccccc1 | Active | Activity [2]: Active; Exhibited Mild Degradation Potency |
| Cc1c(-c2ccccc2)cccc1-c1ccc(CNCCOCCOCCOCCC(=O)NN2CCN(C(c3ccc(F)cc3)c3ccc(F)cc3)CC2)cn1 | Active | Activity [3]: Dose-dependent-effect; Activity [5]: Not active; Exhibited Almost No Cytotoxicity; Activity [6]: Dose-dependent-effect; Activity [7]: Dose-dependent-effect; Activity [8]: Not active; Result Indicates That Degradation Of Pd-L1 Occurs Through Proteosome Pathway; Activity [9]: Time-dependent-effect; Almost No Degradation Activity Observed For 72 Hrs |
| Cc1c(COc2ccc(CNCCOCCOCCOCCOCCC(=O)NCCNC(=O)C(C)c3ccc(CC(C)C)cc3)cn2)cccc1-c1ccccc1 (centres undefined) | inactive |  |
| Cc1c(-c2ccccc2)cccc1-c1ccc(CNCCOCCOCCC(=O)NC(c2ccccc2)c2ccc(C(F)(F)F)cc2)cn1 (centres undefined) | inactive |  |
| Cc1c(COc2ccc(CNCCOCCOCCC(=O)NC(C3CCCCC3)C3CCCCC3)cn2)cccc1-c1ccccc1 | inactive |  |
| Cc1c(-c2ccccc2)cccc1-c1ccc(CNCCOCCOCCC(=O)NN2CCN(C(c3ccc(F)cc3)c3ccc(F)cc3)CC2)cn1 | Active | Activity [3]: Dose-dependent-effect; Activity [5]: Not active; Exhibited Almost No Cytotoxicity; Activity [6]: Dose-dependent-effect; Activity [7]: Dose-dependent-effect; Activity [8]: Not active; Result Indicates That Degradation Of Pd-L1 Occurs Through Proteosome Pathway; Activity [9]: Time-dependent-effect; Almost No Degradation Activity Observed For 72 Hrs |
| Cc1c(COc2ccc(CNCCOCCOCCC(=O)NCCNC(=O)C(C)c3ccc(CC(C)C)cc3)cn2)cccc1-c1ccccc1 (centres undefined) | inactive |  |

Source: ChEMBL document CHEMBL6083228, “A novel hydrophobic tag leads to the efficient degradation of programmed death-ligand 1” (RSC Med Chem, 2024)
